Test results taken from ChEMBL document CHEMBL4004814, “In Vitro and in Vivo Evaluation of Fully Substituted (5-(3-Ethoxy-3-oxopropynyl)-4-(ethoxycarbonyl)-1,2,3-triazolyl-glycosides as Original Nucleoside Analogues to Circumvent Resistance in Myeloid Malignancies” (J Med Chem, 2017).
The source made the active and inactive calls. The rule behind the calls is not given here.

Tests used:
Type in all cases: functional, cell-based
K562 = assay: Antileukemic activity against human K562 cells after 48 hrs by XTT assay; conditions: K562, 48 h
Outline: (§1)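 XTT read-out of mitochondrial metabolism after 48 h incubation with compound (up to 10 µM in first screen). XTT reagent added to cells, formazan absorbance read at 490 nm. Each assay run in quadruplicate. IC50 derived; standard deviation reported. Resistant K562 line obtained by chronic imatinib exposure for 6 months.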

[1] = Antiproliferative activity against human SKM1-R cells after 48 hrs by DAPI-staining-based flow cytometric method
Outline: (§2)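 Flow cytometry of DAPI incorporation after 48 h incubation with compound; DL50 derived. SKM1 grown in RPMI with 10% FCS at 37°C, 5% CO2, with penicillin/streptomycin.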

[2] = Antiproliferative activity against human SKM1-S cells after 48 hrs by DAPI-staining-based flow cytometric method; outline: as §2
[3] = Antiproliferative activity against human SKM1-R cells after 48 hrs by XTT assay
[4] = Antiproliferative activity against human SKM1-S cells after 48 hrs by XTT assay; outline: as §1
SKM1-S = assay: Induction of apoptosis in human SKM1-S cells assessed as caspase 3 cleavage at 1 uM by Western blot method
SKM1-R = assay: Induction of apoptosis in human SKM1-R cells assessed as caspase 3 cleavage at 10 uM by Western blot method

SMILES | IC50 (K562) [nM] | also measured
CCOC(=O)c1nnn([C@@H]2O[C@H](COC(C)=O)[C@@H](OC(C)=O)[C@H]2OC(C)=O)c1C(=O)c1ccco1 | > 10000 | –
CCOC(=O)C#Cc1c(C(=O)OCC)nnn1[C@@H]1O[C@H](CO)[C@H]2O[C@@](C)(c3ccccc3)O[C@H]21 | 500 | –
CCOC(=O)C#Cc1c(C(=O)OCC)nnn1[C@H]1C[C@H](OC(C)=O)[C@@H](COC(C)=O)O1 | 200 | –
CCOC(=O)c1nnn([C@@H]2O[C@H](COC(C)=O)[C@@H](OC(C)=O)[C@H]2OC(C)=O)c1C(=O)c1ccc(C)cc1 | > 10000 | –
CCOC(=O)C#Cc1c(C(=O)OCC)nnn1[C@@H]1O[C@H](COC(C)=O)[C@@H](OC(C)=O)[C@H]1OC(C)=O | 700 | –
CCOC(=O)c1nnn([C@@H]2O[C@H](COC(C)=O)[C@@H](OC(C)=O)[C@H]2OC(C)=O)c1C(=O)c1cccs1 | > 10000 | –
COC(=O)C#Cc1c(C(=O)OC)nnn1[C@@H]1O[C@H](CO)[C@H]2OC(C)(C)O[C@H]21 | 1450 | –
Nc1ncn([C@@H]2O[C@H](CO)[C@@H](O)[C@H]2O)c(=O)n1 [AZACITIDINE] | – | EC50 [1]: > 10000 nM; EC50 [2]: 510 nM; IC50 [3]: > 10000 nM; IC50 [4]: 500 nM; Activity (SKM1-S): Active; Activity (SKM1-R): inactive
CCOC(=O)C#Cc1c(C(=O)OCC)nnn1[C@H]1O[C@@H](COC(C)=O)[C@H](OC(C)=O)[C@@H]1OC(C)=O | 200 | –
CCCC1(CCC)O[C@@H]2[C@H](O1)[C@@H](CO)O[C@H]2n1nnc(C(=O)OCC)c1C#CC(=O)OCC | 150 | –
CCOC(=O)C#Cc1c(C(=O)OCC)nnn1[C@@H]1O[C@H](COC(C)=O)[C@H](OC(C)=O)[C@H]1OC(C)=O | 200 | –
CCOC(=O)c1nnn([C@@H]2O[C@H](CO)[C@H]3OC(C)(C)O[C@H]32)c1C#Cc1ccc(F)cc1 | > 10000 | –
CCOC(=O)c1nnn([C@@H]2O[C@H](CO)[C@H]3OC(C)(C)O[C@H]32)c1I | > 10000 | –
CCOC(=O)C#Cc1c(C(=O)OCC)nnn1[C@@H]1O[C@H](COC(C)=O)[C@H]2OC(C)(C)O[C@H]21 | 500 | –
CCOC(=O)c1nnn([C@@H]2O[C@H](COC(C)=O)[C@@H](OC(C)=O)[C@H]2OC(C)=O)c1-c1cccs1 | > 10000 | –
CCCCCCCC#Cc1c(C(=O)OCC)nnn1[C@@H]1O[C@H](CO)[C@H]2OC(C)(C)O[C@H]21 | > 10000 | –
NC(=O)c1ncn([C@@H]2O[C@H](CO)[C@@H](O)[C@H]2O)c1N [ACADESINE] | 800000 | –
CC(=O)OC[C@H]1O[C@@H](n2nnc(C(=O)OC(C)(C)C)c2C#CC(=O)OC(C)(C)C)[C@H](OC(C)=O)[C@@H]1OC(C)=O | 2500 | –
COC(=O)C#Cc1c(C(=O)OC)nnn1[C@@H]1O[C@H](COC(C)=O)[C@H]2OC(C)(C)O[C@H]21 | 150 | –
COC(=O)c1nnn([C@@H]2O[C@H](CO)[C@H]3OC(C)(C)O[C@H]32)c1I | > 10000 | –
CCOC(=O)C#Cc1c(C(=O)OCC)nnn1[C@@H]1O[C@H](COC)[C@H]2OC(C)(C)O[C@H]21 | 550 | –
CC(C)(C)OC(=O)C#Cc1c(C(=O)OC(C)(C)C)nnn1[C@@H]1O[C@H](CO)[C@H]2OC(C)(C)O[C@H]21 | 1150 | –
CCOC(=O)C#Cc1c(C(=O)OCC)nnn1[C@@H]1O[C@H](COC)[C@@H](OC)[C@H]1OC | 800 | –
CCOC(=O)c1nnn([C@@H]2O[C@H](COC(C)=O)[C@@H](OC(C)=O)[C@H]2OC(C)=O)c1I | > 10000 | –
